Measurements as given in PubChem BioAssay AID743238 (Broad Institute, 2013).
Out of some 360,000 compounds screened, about 200 (0.056%) were called active. The sample holds actives, similar compounds and a random draw of the others, so the mix is not that of the screen. Unmarked numbers belong to inactive results.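 How the source made its calls: active means mean normalized replicate activation at least 10% and every replicate at or above 10%; inconclusive means only one of the two criteria met; inactive means mean below 10% and not all replicates reach 10%.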

Assay: Xi reactivation inducers in mouse fibroblasts – imaging, XiGFP fibroblasts, GFP high-content imaging, set 2, primary screen (AID 743238);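 further: 0% = median of on-plate neutral control wells and 100% = ellipticine 6 µM median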
Conditions: % GFP-positive cells imaging, 3 d, at 7.58 µM, active compounds read high, cells co-treated with 5-aza-dC sensitizer, scaled so ellipticine positive control = 100%
Summary of the method: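 Material: XiGFP fibroblasts, SV40-immortalized. Buffer or medium: DMEM plus 5-aza-dC sensitizer. Compound: single concentration per compound, delivered by pin transfer. Times: 3 days compound exposure. Controls: ellipticine 6 µM.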
Compound `Cc1noc(C)c1NC(=O)Nc1ccc2c(c1)C(=O)N([C@H](C)CO)C[C@H](C)[C@H](CN(C)S(=O)(=O)c1cccs1)O2` has an activation of 0.0715%. `CCC(=O)N1CC(=O)N2[C@@H](CO)[C@@H](c3ccc(C#CC4CCCC4)cc3)[C@@H]2C1` gave an activation of -0.0225%. `COCCN(C[C@H]1[C@@H](c2ccccc2)[C@H](CO)N1C(=O)C1CCC1)C(C)=O` showed an activation of 0.023%. With `CCCC#Cc1ccc([C@H]2[C@H]3CN(C(=O)c4cccnc4)CC(=O)N3[C@H]2CO)cc1` the activation was -0.0225%. In the case of `Cc1cccc(N2CCN(C(C)C(=O)N3CCc4ccccc43)CC2)c1C` (stereo not given), the activation is reported as 0.0055%. `O=C(C[C@@H]1CC[C@H]2[C@@H](COC[C@@H](O)CN2CC2CC2)O1)NCc1ccc(Cl)cc1` gave an activation of 0.122%. With `CO[C@H]1CN(C)C(=O)c2cc(NS(C)(=O)=O)ccc2OC[C@@H](C)N(C)C[C@@H]1C` the activation was -0.465%. `C[C@@H]1CCCCO[C@H](CN(C)S(C)(=O)=O)[C@@H](C)CN([C@@H](C)CO)C(=O)c2cc(NC(=O)CCC(F)(F)F)ccc2O1` gave an activation of 0.0715%. `C[C@@H]1CCCCO[C@@H](CN(C)Cc2ccncc2)[C@@H](C)CN([C@H](C)CO)C(=O)c2cc(NS(=O)(=O)c3cccs3)ccc2O1` gave an activation of 0.415%. For `COc1ccc2c3c(n(C)c2c1)[C@H](CO)N(CC1CCOCC1)CC31CCN(C(C)=O)CC1`, the activation was 0.008%. For `O=C(C1CCCC1)N1CC(=O)N2[C@@H](CO)[C@@H](c3ccc(-c4cccnc4)cc3)[C@@H]2C1`, the activation was 0.207%. With `C[C@H]1CN([C@@H](C)CO)C(=O)c2cccc(NS(=O)(=O)c3ccc(F)cc3)c2O[C@@H]1CN(C)C` the activation was -0.0195%. `COc1ccc2c3c([nH]c2c1)[C@@H](CO)N(Cc1cc(F)ccc1F)CC31CCN(C(=O)C2CCC2)CC1` gave an activation of 0.358%. In the case of `O=C(C[C@@H]1C=C[C@H](NC(=O)C2CCC2)[C@@H](CO)O1)NCC1CC1`, the activation is reported as 0.225%. Work on `CCCC#Cc1cnc2c(c1)C(=O)N([C@H](C)CO)C[C@H](C)[C@@H](CN(C)C(=O)c1cccnc1)O2` yielded an activation of -0.912%. For `CCC(=O)NC[C@H]1[C@@H](c2ccc(C3=CCCC3)cc2)[C@@H](CO)N1C(=O)C1CC1`, the activation was -0.043%. For `CC(=O)N1[C@@H]2c3ccc(-c4ccccc4)c(=O)n3C[C@@H]2[C@@H](CO)[C@@H]1C(=O)NCc1ccccc1F`, the activation was 0.21%. With `OC[C@@H]1[C@@H](c2ccccc2)C2(CN(Cc3cccc(F)c3)C2)N1CC1CCCC1` the activation was -0.0685%. For `C[C@@H]1CCCCO[C@@H](CN(C)S(=O)(=O)c2cn(C)cn2)[C@@H](C)CN([C@@H](C)CO)C(=O)c2cc(NC(=O)Nc3ccc(C(F)(F)F)cc3)ccc2O1`, the activation was -0.98%. Compound `CC[C@H]1CC=CC[C@@H](C)Oc2ccccc2C(=O)N(C)[C@H](Cc2ccccc2)C(=O)N1` (mixture of isomers) has an activation of -0.034%. In the case of `C[C@H](NC(=O)C[C@H]1C=C[C@@H](NC(=O)C2CCOCC2)[C@@H](CO)O1)c1ccccc1`, the activation is reported as 0.456%. For `C[C@@H]1CN([C@@H](C)CO)S(=O)(=O)c2ccc(Br)cc2O[C@@H]1CN(C)C(=O)CN(C)C`, the activation was 0.922%. Compound `COc1ccc(NC(=O)Nc2ccc3c(c2)CC(=O)N([C@@H](C)CO)C[C@@H](C)[C@H](CN(C)C(=O)NC2CCCCC2)O3)cc1` has an activation of -0.248%. With `CO[C@@H]1CN(C)C(=O)c2cc(NC(=O)c3cccc(F)c3)ccc2OC[C@H](C)N(C)C[C@@H]1C` the activation was -0.118%. `C[C@@H]1CN([C@@H](C)CO)C(=O)c2cc(C#CC3CCCCC3)cnc2O[C@@H]1CN(C)Cc1cncnc1` gave an activation of -1.05%. In the case of `O=C(C[C@@H]1CC[C@@H](NC(=O)c2ccc3c(c2)OCO3)[C@H](CO)O1)NCc1ccc(F)cc1`, the activation is reported as 0.149%. With `Cc1ccccc1-c1ccc([C@H]2[C@@H](CO)N3C(=O)CN(C(=O)c4cccnc4)C[C@@H]23)cc1` the activation was 0.209%. For `C[C@@H]1CN([C@@H](C)CO)C(=O)c2cc(NC(=O)Nc3cccc4ccccc34)ccc2O[C@H]1CN(C)Cc1ccc(Oc2ccccc2)cc1`, the activation was 0.262%. Work on `O=C(C[C@@H]1CC[C@@H](NC(=O)C2CCOCC2)[C@H](CO)O1)NCC1CC1` yielded an activation of -0.115%. Compound `CC[C@@H]1CC=CC[C@H](C)Oc2ccccc2C(=O)N(C)[C@H](Cc2ccccc2)C(=O)N1` (mixture of isomers) has an activation of 0.007%. `CN(C)CC(=O)N[C@@H]1CC[C@H](CC(=O)O)O[C@H]1CO` gave an activation of -0.0755%. In the case of `COc1ccc(NC(=O)Nc2ccc3c(c2)C(=O)N([C@@H](C)CO)C[C@@H](C)[C@@H](CN(C)C(=O)CCCN(C)C)OCCCC[C@@H](C)O3)cc1`, the activation is reported as 0.0725%. In the case of `CC(C)NC(=O)N(C)C[C@@H]1Oc2ncc(C#CC3CC3)cc2C(=O)N([C@@H](C)CO)C[C@H]1C`, the activation is reported as -0.634%. With `O=C(C[C@@H]1CC[C@H](NS(=O)(=O)c2ccc(F)cc2)[C@@H](CO)O1)NCc1ccccc1F` the activation was -0.283%. Compound `CCS(=O)(=O)N1CC2(CN(C(=O)c3ccc(F)cc3)[C@@H](CO)c3c2c2ccc(OC)cc2n3C)C1` has an activation of 0.267%. Compound `Cc1ccccc1S(=O)(=O)N1C[C@H](O)COC[C@H]2O[C@H](CC(=O)N3CCCCC3)CC[C@@H]21` has an activation of 0.037%. `Cc1ccc(S(=O)(=O)Nc2ccc3c(c2)C(=O)N(C)[C@@H]2CC[C@@H](CC(=O)O)O[C@H]2CO3)cc1` showed an activation of 0.151%. For `C/C=C/c1ccc([C@H]2[C@@H](CO)N3CCCCN(C(=O)c4ccc(F)cc4)C[C@@H]23)cc1`, the activation was 0.11%. In the case of `C[C@H](CO)N1C[C@H](C)[C@H](CN(C)Cc2ccncc2)Oc2ccc(NS(=O)(=O)c3cn(C)cn3)cc2C1=O`, the activation is reported as -0.119%. In the case of `N#CC1(Nc2ccc3c4c(cccc24)CC3)CCCCC1`, the activation is reported as 40% (active). With `C[C@@H]1CN([C@H](C)CO)C(=O)c2cccc(NS(=O)(=O)c3ccc(Cl)cc3)c2O[C@@H]1CN(C)CC1CC1` the activation was 0.281%. With `Cc1ccc(S(=O)(=O)Nc2ccc3c(c2)C(=O)N([C@@H](C)CO)C[C@H](C)[C@@H](CN(C)CC2CC2)O3)cc1` the activation was -0.069%. With `CCC(=C/c1sc2ccc3ccccc3c2[n+]1C)/C=C1\Sc2ccc3ccccc3c2N1C` the activation was 68% (active). `Cc1ccc(-c2ccc([C@H]3[C@H]4CN(S(=O)(=O)c5cccc(F)c5)CC(=O)N4[C@H]3CO)cc2)cc1` gave an activation of 0.287%. For `CCN1/C(=C\c2ccc3ccccc3[n+]2CC)Sc2cc(C)ccc21`, the activation was 415% (active). `COc1cccc(CNC(=O)C[C@@H]2CC[C@H]3[C@@H](COc4ccc(NC(=O)c5cccs5)cc4C(=O)N3C)O2)c1` gave an activation of -0.028%. For `COc1ccc(N2C(=O)C3CCCN3C2c2cccc(OC)c2)cc1` (stereo not given), the activation was 12.3% (active). With `C[C@@H]1CN([C@@H](C)CO)C(=O)c2cc(NS(=O)(=O)c3ccc(F)cc3)ccc2O[C@@H]1CN(C)C(=O)NC1CCCCC1` the activation was 0.0955%. With `Cc1cccc2cc3c(N)c(C(=O)N4CCCc5ccccc54)sc3nc12` the activation was 39.9% (active). Work on `O=C(Nc1cc(F)ccc1F)N[C@H]1CC[C@H](CCn2cc(C3CCCC3)nn2)O[C@@H]1CO` yielded an activation of 0.418%. Compound `CC=Cc1ccc2n(c1=O)C[C@@H]1[C@@H](CO)[C@H](C(=O)NC3CCCC3)[C@H]2N1C(=O)c1cnccn1` (mixture of isomers) has an activation of 0.002%. With `COc1ccc2c3c([nH]c2c1)[C@@H](CO)N(C(C)=O)CC31CCN(Cc2ccccc2Cl)CC1` the activation was 0.131%. For `O=C([C@@H]1[C@@H](CO)[C@@H]2Cn3c(ccc(-c4cncnc4)c3=O)[C@@H]2N1C(=O)C1CCC1)N1CCCCC1`, the activation was 0.322%. In the case of `CCN(CC)c1ccc([N+](=O)[O-])cc1C(=O)O`, the activation is reported as -0.147%. `CC(=O)N(C)C[C@H]1Oc2ncc(C#Cc3ccc(F)cc3)cc2C(=O)N([C@H](C)CO)C[C@@H]1C` gave an activation of -1.15%. In the case of `C[C@@H]1CC=CC[C@@H](c2ccccc2)NC(=O)[C@@H](Cc2ccccc2)N(C)C(=O)c2ccccc2O1` (mixture of isomers), the activation is reported as 0.0795%. In the case of `COc1cccc(-c2ccc([C@@H]3[C@H]4CN(C(=O)c5cccnc5)CC(=O)N4[C@H]3CO)cc2)c1`, the activation is reported as 0.076%. `C[C@H](CO)N1C[C@H](C)[C@H](CN(C)S(=O)(=O)c2ccc(Cl)cc2)Oc2ccc(NC(=O)C3CCCCC3)cc2C1=O` showed an activation of -0.051%. `CS(=O)(=O)N1[C@H](C#N)[C@H](c2ccccc2-c2ccc(F)cc2)[C@@H]1CO` gave an activation of 0.0935%. With `C/C=C/c1ccc([C@H]2[C@@H](CO)N(C(=O)CC)[C@H]2CN(C)C(=O)C2CC2)cc1` the activation was 0.008%. In the case of `Cc1noc(C)c1NC(=O)N[C@@H]1C=C[C@@H](CC(=O)Nc2ccccc2)O[C@H]1CO`, the activation is reported as 0.193%. With `CNc1ccc([N+](=O)[O-])cc1C(=O)O` the activation was 34.2% (active). For `COc1ccc(S(=O)(=O)Nc2ccc3c(c2)CC(=O)N([C@@H](C)CO)C[C@@H](C)[C@H](CN(C)S(=O)(=O)c2ccccc2)O3)cc1`, the activation was 0.178%. In the case of `Cc1ccc(S(=O)(=O)N(C)CC(=O)NCCc2c[nH]c3ccccc23)cc1`, the activation is reported as 0.082%. In the case of `C[C@H](O)C#Cc1ccc2c(c1)O[C@@H](CN(C)Cc1cccnc1)[C@H](C)CN([C@H](C)CO)S2(=O)=O`, the activation is reported as 0.253%. Compound `O=C(c1ccccn1)N1CC2(C1)[C@@H](c1ccccc1)[C@@H](CO)N2C(=O)C1CCCCC1` has an activation of -0.0175%. In the case of `C[C@@H]1CCCCO[C@H](CN(C)Cc2ccncc2)[C@@H](C)CN([C@H](C)CO)C(=O)c2cc(NS(C)(=O)=O)ccc2O1`, the activation is reported as -0.0215%. `CC(C)NC(=O)N1[C@H](CO)[C@@H]2c3ccccc3N(C(=O)Nc3cccc(Cl)c3)C[C@@H]21` showed an activation of 0.198%. Compound `O=C(C[C@H]1C=C[C@@H](NC(=O)Nc2cc(F)ccc2F)[C@@H](CO)O1)NCc1ccc2c(c1)OCO2` has an activation of 0.137%. For `O=C([C@@H]1[C@@H](CO)[C@@H]2Cn3c(ccc(C4=CCCC4)c3=O)[C@H]1N2C(=O)c1ccncc1)N1CCCCC1`, the activation was 0.116%. `C[C@H](CO)N1C[C@H](C)[C@@H](CN(C)Cc2cccnc2)Oc2ncc(/C=C/c3ccccc3)cc2C1=O` gave an activation of -0.672%. In the case of `O=C(C[C@@H]1CC[C@H]2[C@@H](COC[C@@H](O)CN2S(=O)(=O)c2cccc(F)c2)O1)NCCCN1CCOCC1`, the activation is reported as -0.0535%. `C/C=C/c1ccc2c(c1)O[C@H](CN(C)C(=O)Cc1cccnc1)[C@@H](C)CN([C@H](C)CO)S2(=O)=O` showed an activation of 0.77%. `O=C(C[C@@H]1C[C@H]2c3cc(NC(=O)NC4CCCC4)ccc3O[C@H]2[C@H](CO)O1)NCc1cc(F)ccc1F` gave an activation of 0.0125%.
